# Screening data (PubChem BioAssay)
# Rows were chosen to be rich in hits. Some 2.9% of all compounds tested hit in one or more screens of this group.
# PfGluPho inh: PfG6PD enzyme inhibitors, primary screen, biochemical, fluorescence intensity, uHTS; 350,000 tested, 0.78% active; inhibition, % at 20 µM; PfGluPho enzyme, NADPH resazurin-diaphorase fluorescence;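 active = inhibition reaching at least a set limit at 20 µM in the primary screen, cut at about 59% in these data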;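 note: 0% = DMSO wells with substrate and 100% = DMSO wells lacking glucose-6-phosphate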
# UBC13 polyUb: UBC13 polyubiquitin chain formation inhibitors, primary screen, biochemical, TR-FRET, uHTS. Ubiquitin-conjugating enzyme E2 N (Homo sapiens), P61088. inhibition, % at 20 µM. 330,000 tested, 0.47% active. AID 485273, 2010; in the data active = inhibition above about 45%, passing the limit was not always enough
# M18AAP inhibitor: PfM18AAP inhibitors, malaria aminopeptidase, primary screen, biochemical, QFRET, recombinant enzyme | 290,000 tested, 1.2% active | inhibition, % at 7.35 µM | H-Glu-NHMec fluorogenic cleavage | M18 aspartyl aminopeptidase (Plasmodium falciparum 3D7);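 active = inhibition above the campaign mean inhibition over all tested compounds plus 3 SD, cut at about 28% in these data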;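 note: 0% = plate median of test compound wells and 100% = 2 mM ZnCl2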
# Apaf-1 inh: inhibitors of human Apaf-1 apoptosome, primary screen, biochemical, DEVD-Rh110 fluorescence, uHTS. Apoptotic protease-activating factor 1 (Homo sapiens), O14727. reconstituted apoptosome caspase-3 activity. inhibition, % at 20 µM. 330,000 tested, 0.71% active. AID 489030, 2010; active = inhibition of at least 40% at 20 µM;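 note: plate controls were DMSO wells for no effect and DEVD-CHO caspase inhibitor wells for full effect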
#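 Assay system: Apoptosome proteins | Medium: pH 7.5 Hepes buffer with CHAPS, BSA, DTT | Also added: Cytochrome c and DEVD-Rh110 substrate | Times: 30 min plus 50 min, RT | Detection: Rhodamine 110 fluorescence at Ex 480/Em 540 nm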
# EBNA-1 inh: EBNA-1 DNA-binding inhibitors, primary screen, biochemical, fluorescence polarization. AID 1950, 2009. 300,000 tested, 0.34% active. inhibition, % at 14.8 µM; in the data active = inhibition above about 28%
# ZTA counter: counter-screen for EBNA-1 inhibitors: inhibitors of Epstein-Barr virus ZTA; P03206; ZTA-DNA binding, fluorescence polarization; inhibition, % at 11 µM; 320,000 tested, 0.15% active; AID 2234; in the data active = inhibition above about 33%
# * hit, by the source's call; ? = inconclusive; · = no result shown.
SMILES,PfGluPho inh,UBC13 polyUb,M18AAP inhibitor,Apaf-1 inh,EBNA-1 inh,ZTA counter
COc1ccc(Nc2nc(N)nc(CSc3nc(C)cc(C)n3)n2)cc1,-14,4,-10,-6,6,7
Cc1nn(C)cc1S(=O)(=O)NC1CCCC1,-9,4,2,0,-8,8
O=C(CSc1ncccn1)NNC(=O)c1ccccc1,7,-8,-3,-11,-6,6
O=C(NNc1ccc([N+](=O)[O-])cc1[N+](=O)[O-])c1ccco1,12,-147,15,2,-4,-6
CC(=O)c1cc(Cl)ccc1OCC(=O)Nc1cccc(S(=O)(=O)N2CCCC2)c1,-3,6,·,33,·,1
Cc1onc(-c2ccccc2Cl)c1C(=O)Nc1ncn[nH]1,-8,-19,54*,6,-5,-3
Fc1ccc(NC(=S)SCc2ccc3c(c2)OCO3)cc1F,-12,·,·,·,·,·
O=C(NCCNc1ccc2ccccc2c1)c1cccn2c(=O)c3sccc3nc12,·,-54,-5,51*,-7,4
COc1ccc(C=NN=C2c3ccccc3-c3ccccc32)cc1OC,26,·,·,·,·,·
CCOc1cc(C(c2c(C)[nH][nH]c2=O)c2c(C)[nH][nH]c2=O)ccc1O,21,-80,30*,32,6,1
CC1=NN(c2ccccc2)C(=O)/C1=C\c1ccc(Oc2ccc([N+](=O)[O-])cc2[N+](=O)[O-])cc1,29,-64,13,92*,6,30
Cc1ccc(-c2nc(NCCCN(C)C)c3ccccc3n2)cc1,0,·,·,·,·,·
NC(=O)/C(=C/c1ccco1)NC(=O)c1ccc(Br)o1,1,-4,29*,0,12,14
COc1ccc(S(N)(=O)=O)cc1C(=O)OCC(=O)Nc1sccc1C#N,8,-10,·,8,·,·
N#CCC(=O)N/N=C/c1ccc(OCc2ccccc2)cc1,-5,3,30*,5,4,5
O=C(Oc1cccc(C(=S)N2CCCCC2)c1)c1ccccc1,-4,4,0,10,-8,-3
COC(=O)[C@H](Cc1ccccc1)NC(=O)O[C@@H]1C(=O)c2cc(OC)ccc2O[C@H]1c1ccc(OC)c(Br)c1,·,32,4,5,2,-1
COc1ccc(NC(=O)c2sc3nc(N4CCOCC4)c4c(c3c2N)CC(C)(C)OC4)c(OC)c1,8,16,31*,13,-2,-9
Cc1ccc(S(=O)(=O)NNC(=O)c2cccc(O)c2)cc1,9,4,30*,-13,-4,-6
Cc1ccc(-n2ncc3c2CC(C)(C)CC3NC(=O)CCN2CCCCC2=O)cc1 (stereo unspecified),-2,-15,-4,1,7,-2
Cc1cc(C(C)(C)C)ccc1OCCCCN1CCCC1,-11,7,1,9,-6,-8
O=c1[nH]c(C2CCN(S(=O)(=O)c3ccccc3F)CC2)nc2c1nnn2Cc1ccc(F)cc1,-20,4,2,21,-4,-8
COc1ccc(C(=O)N/C(=C/c2cccc3ccccc23)C(=O)NCCc2c[nH]c3ccccc23)cc1OC,14,-4,0,-13,113*,16
O=C(NCCN1CCCCC1)c1ccc(F)cc1Cl,12,-6,-3,-1,-9,-13
CN=c1scc(-c2ccccc2F)n1/N=C(\C)c1cccnc1,0,5,3,10,-4,-5
SMILES,PfGluPho inh,UBC13 polyUb,M18AAP inhibitor,Apaf-1 inh,EBNA-1 inh,ZTA counter
CCN1/C(=C/C=C/c2oc3ccc4ccccc4c3[n+]2CC)Oc2ccc3ccccc3c21,60*,?,-4,76*,29*,29
COc1ccccc1NC(=O)NNC(=O)c1ccc2ccccc2c1,1,15,4,12,·,·
CCN1/C(=C/c2ccc3cc(C)ccc3[n+]2C)Sc2ccc3sccc3c21,65*,·,19,·,·,·
COc1ccc(OC)c(-c2oc3ccccc3c(=O)c2O)c1,-46,18,-2,3,-8,0
CCOc1ccc(/C=C2\SC(=S)N(CCCC(=O)NCCCN3CCOCC3)C2=O)cc1,-8,-7,-18,42*,-2,-10
COC(=O)CCC(=O)OC1(C)C(=O)C2=CN(CCCCO)C(c3ccc(OC)cc3)=CC2=C(Br)C1=O (stereo unspecified),·,-102,19,80*,1,0
CC1(C)OC(=O)C2(Cc3ccccc3N3CCCCC32)C(=O)O1 (stereo unspecified),-17,-6,29*,8,-21,-6
O=C1CCC/C(=N\NC(=O)c2ccc(NS(=O)(=O)c3ccc(Br)cc3)cc2)C1,-7,-1,30*,-6,17,1
S=c1[nH]nc(Cc2cccc3ccccc23)n1-c1ccccc1,19,-4,3,2,8,-5
COc1ccc(O)c(N)c1,·,-25,26,76*,·,·
COc1ccccc1C(=O)Nc1ccnn1C1CCN(Cc2cnc(N(C)C)s2)CC1,16,-2,-2,4,3,-8
COc1cccc(C(=O)N/N=C/c2ccc(OC3CSC3)cc2)c1,0,-17,-9,7,0,-18
CC(C)=NN/C(N)=N/C(=S)Nc1ccc(C)cc1,0,12,29*,-5,-4,-3
Cc1ccc(C2(c3ccccc3)NC(=O)N(CC(=O)NC3CCS(=O)(=O)C3)C2=O)cc1C (stereo unspecified),-8,-16,·,0,·,5
Cc1cc(C)nc(NN2C(=O)/C(=C/c3ccc(O)cc3)SC2=S)n1,4,-108,30*,4,4,-17
CC(NC(=O)c1cccc(S(=O)(=O)N(C)c2ccccc2)c1)c1cccnc1 (stereo unspecified),-12,19,·,38,·,·
O=C(COc1ccc(Br)cc1Br)NC(=S)N1CCCc2ccccc21,16,4,-4,4,9,42*
CC1CCCCN1S(=O)(=O)c1ccc(C(=O)N(CCCN(C)C)c2nc3ccc(Br)cc3s2)cc1 (stereo unspecified),18,52*,0,67*,0,0
CCOC(=O)C1(CCOc2ccccc2)CCN(C(=O)CCSC)CC1,-7,·,-21,·,-1,37*
COc1ccc(C(=O)COC(=O)CCc2ccccc2)cc1,-2,3,30*,-15,8,9
COc1cc(OC)cc(C(=O)NNc2nc3cc4c(cc3s2)OCO4)c1,41,4,31*,10,-5,3
CCOc1ccc(NC(=O)c2ccc3[nH]c(=O)c(=O)[nH]c3c2)cc1,-8,2,-2,-9,8,7
O=C1C=C(O)c2cccc(O)c2C1=O,9,-83,·,44*,-7,5
CCN1CCN(c2ccc(NC(=O)CCc3c(C)nc4c(-c5ccccc5)c(C)nn4c3C)cc2)CC1,7,32,-1,48*,2,-7
